In the library only some 2.1% were active in any assay of this set; here they are far more common.
EP2 modulator = modulators of human EP2 prostaglandin E2 receptor; hit rate 0.83% among 260,000; EP2-expressing cells, cAMP HTRF FRET, PGE2 co-stimulation; P43116; AID 940; induction, % at 25 µM;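 active means compounds whose cAMP rise, as percent of the full-agonist control response, exceeds 60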;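 further: rat C6 glioma line stably carrying human EP2 under a CMV promoter; the protocol text gives 20 µM as final concentration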
Target sequence (P43116 whole entry, looked up): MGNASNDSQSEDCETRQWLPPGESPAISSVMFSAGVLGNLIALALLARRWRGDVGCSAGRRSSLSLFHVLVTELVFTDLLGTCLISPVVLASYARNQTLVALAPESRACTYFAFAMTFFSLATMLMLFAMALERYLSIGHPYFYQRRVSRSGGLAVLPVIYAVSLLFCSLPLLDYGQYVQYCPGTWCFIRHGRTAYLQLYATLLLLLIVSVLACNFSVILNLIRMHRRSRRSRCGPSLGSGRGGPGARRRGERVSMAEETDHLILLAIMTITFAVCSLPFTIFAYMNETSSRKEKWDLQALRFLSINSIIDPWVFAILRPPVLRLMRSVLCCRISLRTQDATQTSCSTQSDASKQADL
FXIa inh 1536 = inhibitors of human coagulation factor XIa. P03951. purified FXIa, Boc-Glu-Ala-Arg-AMC fluorogenic substrate. inhibition, % at 5 µM. hit rate 0.14% among 220,000;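 active means inhibition of at least 40%; inactive means inhibition below 40%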;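 further: fluorescence of freed AMC excited at 355 nm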
Thrombin inh = inhibitors of human thrombin; alpha-thrombin, Boc-VPR-AMC fluorogenic substrate cleavage; P00734; inhibition, % at 5 µM; hit rate 0.26% among 220,000;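 active means inhibition at or above 40%; inactive means inhibition below 40%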
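Material: human alpha-thrombin enzyme / Medium: pH 7.5 Tris (50 mM) with NaCl 150 mM, Tween 20 0.05% / Compound: single-point dosing at 5 µM, 0.2% DMSO / Incubation: enzyme reaction carried out at room temperature / Detection: AMC fluorescence, 355/460 nm / Read-out basis: percent inhibition scaled between no-compound controls and no-enzyme blanks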
PGE2 EP2 inh = blocks the human prostaglandin E2 receptor EP2 | C6 glioma cells expressing human EP2, cAMP TR-FRET; cells stimulated with saturating PGE2 | inhibition, % at 25 µM | hit rate 0.52% among 260,000 | AID 1422;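 active means percent inhibition above 40 after rounding to a whole number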;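 further: rat C6 glioma host cells with rolipram phosphodiesterase inhibitor present; the protocol text gives 20 µM as final concentration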
FXIIa inh 1536 = inhibitors of human coagulation factor XIIa; purified FXIIa, Boc-QGR-AMC fluorogenic substrate, 2 h; hit rate 0.3% among 220,000; P00748; inhibition, % at 5 µM; in the data active means inhibition above about 40%
hK5 inh = blocks human kallikrein 5 protease activity. Q9Y337. recombinant hK5, fluorogenic AMC substrate cleavage. inhibition, % at 5 µM. hit rate 0.59% among 210,000;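 active means inhibition of 40% or more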
Target sequence (Q9Y337 67-293 limits assumed): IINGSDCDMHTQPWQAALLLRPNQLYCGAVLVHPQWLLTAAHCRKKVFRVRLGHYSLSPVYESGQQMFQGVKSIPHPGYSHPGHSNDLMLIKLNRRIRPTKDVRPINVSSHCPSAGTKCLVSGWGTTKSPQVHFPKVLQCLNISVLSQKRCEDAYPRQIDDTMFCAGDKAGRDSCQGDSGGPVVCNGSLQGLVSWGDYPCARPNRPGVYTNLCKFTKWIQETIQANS
EP2 cAMP induct = human EP2 receptor cAMP induction, negative in counter-screens; shares compounds with EP2 modulator; C6 glioma EP2 cells, cAMP HTRF induction; plus low (about EC15) PGE2 agonist; calls only at 20 µM (by protocol); hit rate 47% among 1,300; AID 1080;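 active means cAMP induction above 50% in the main assay while under 30% in all four parallel counter assays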;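 further: rat C6 glioma cells stably expressing human EP2 receptor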
Hits are given with their value; n = inactive; x = no result shown; + = active, no number; ! = not active in a repeat.

SMILES	EP2 modulator	FXIa inh 1536	Thrombin inh	PGE2 EP2 inh	FXIIa inh 1536	hK5 inh	EP2 cAMP induct
CC1(c2ccccc2)CC(C)(C)N(C(=O)C2CCCO2)c2ccccc21 (stereo unspecified)	69	n	n	n	n	n	+
COc1ccc(-n2c(COc3cccc4ccccc34)nnc2SCC#N)cc1	n	n	n	n	n	n	n
O=c1cc(N2CCCCC2)c(-c2ccccc2)nn1Cc1ccccc1	82	n	n	n	n	n	+
CC(C)Sc1cc(N2CCOCC2)nc(-c2ccccc2)n1	73.9	n	n	n	n	n	+
O=C(OCC(=O)N1N=C(c2ccc(Cl)cc2)CC1c1ccco1)c1ccco1 (stereo unspecified)	68.5	n	n	n	n	n	n
CCOc1cccc(CNc2ccc(O)cc2)c1OCc1ccc(Cl)cc1	77	n	n	n	n	n	+
CCOC(=O)c1c(NC(=O)c2ccncc2)sc(C)c1C	74	n	n	n	n	n	+
O=C(NC1CCCC1)C(c1ccncc1)N(Cc1ccc2c(c1)OCO2)C(=O)Cc1cccs1 (stereo unspecified)	n	x	x	n	x	x	x
CCOC(=O)c1c(C=O)c(C)n(Cc2ccccc2Cl)c1C	72	n	n	n	n	n	n
Cc1cccc(Cn2c(NC3CCCC3)nc3c2c(=O)[nH]c(=O)n3C)c1	n	x	x	n	x	x	x
COC(=O)[C@H]1CN(C(=O)c2ccc(C)[nH]c2=O)C[C@@H]1c1ccc(F)cc1	n	x	x	x	x	x	x
N#CCCSc1ncnc2c1oc1ccccc12	66.3	n	n	n	n	n	n
Cc1cc(O)ccc1C1(c2ccc(O)cc2C)OC(=O)c2ccccc21	67	n	n	n	n	n	n
COc1ccc(OC)c(CC(=O)N2CCc3c(nc(C)[nH]c3=O)C2)c1	n	x	x	n	x	x	x
COc1ccc(Cn2nnnc2C(c2cc3cc(OC)c(OC)cc3[nH]c2=O)N2CCCCC2)cc1 (stereo unspecified)	n	x	x	n	x	x	x
Cc1ccc(S(=O)(=O)NCC(=O)N(c2ccccc2)C(C(=O)NCc2ccccc2)c2ccco2)cc1 (stereo unspecified)	68	n	n	n	n	n	n
Cc1sc(NC(=O)c2cccs2)c(C(=O)OC(C)C)c1C	78	n	n	n	n	n	+
CCC(C)(C(=O)NC1CCCCC1)N(C(=O)C1CCC(=O)N1)c1ccccc1 (stereo unspecified)	67	n	n	n	n	n	n
COc1ccc2cc(CN(Cc3ccco3)C(=O)NCc3ccccc3)c(=O)[nH]c2c1	n	x	x	n	x	x	x
CCc1sc(NC(=O)C2(C)CCCO2)nc1-c1ccc(F)cc1 (stereo unspecified)	n	x	x	n	x	x	x
N#CC1=C(N)Oc2n[nH]c(-c3cccs3)c2C1c1cccc(Cl)c1Cl (stereo unspecified)	n	x	x	n	x	x	x
COC(=O)COc1ccc(S(=O)(=O)N2CCCC2)cc1C	n	x	x	n	x	x	x
Cc1ccc(S(=O)(=O)NCC(=O)OCc2nnc(-c3ccccc3)o2)cc1C	n	n	n	n	n	n	x
C=CCn1c(=O)c2c(nc(-c3ccc(S(=O)(=O)O)cc3)n2C)n(C)c1=O	66	x	x	n	x	x	n
Cc1cccc(-n2c(CCn3nc(C)c([N+](=O)[O-])c3C)n[nH]c2=S)c1	61	n	n	n	n	n	n
SMILES	EP2 modulator	FXIa inh 1536	Thrombin inh	PGE2 EP2 inh	FXIIa inh 1536	hK5 inh	EP2 cAMP induct
Cn1c(-c2ccccc2)c(C=O)c2ccccc21	n	n	n	n	n	n	x
C/C(=N\NC(=O)NC1CCCCC1)C1CCCCC1	71	n	n	n	n	n	n
O=C(CN1CCCC1)Nc1ccccc1C(=O)c1ccccc1	n	n	n	n	n	n	x
CCOc1ccc(N2CC(C(=O)Nc3ccccc3Cl)CC2=O)cc1 (stereo unspecified)	n	x	x	n	x	x	x
CCOC(=O)c1c(CC(C)C)csc1/N=C/C1C(=O)CCCC1=O	68	n	n	n	n	n	n
O=C(CC(Sc1ccccc1)c1cccs1)c1ccco1 (stereo unspecified)	89	n	n	n	n	n	n
O=C(O)/C=C/c1ccccc1Oc1ccc(Cl)cc1Cl	87	n	n	n	n	n	+
C=C(C)Cn1c(C)cc(C)c(S(=O)(=O)c2ccc(C)cc2)c1=O	87	n	n	n	n	n	+
COc1ccc(S(=O)(=O)N(Cc2ccccc2)Cc2nc(-c3ccccc3)no2)cc1	n	n	n	n	n	n	+
COc1ccc(C(=O)COC(=O)C(CCSC)NS(=O)(=O)c2ccc(Cl)cc2)cc1 (stereo unspecified)	69.5	n	n	n	n	n	n
Cc1nn(Cc2c(Cl)cccc2Cl)c(C)c1C(=O)NCc1ccc(C)n1C	75	n	n	n	n	n	n
CC(C)N(CCNC(=O)c1oc(=O)c2ccccc2c1-c1ccccc1)Cc1ccco1	68.7	n	n	n	n	n	n
COc1ccc2c(c1)cc(C)c1nn(Cc3ccncc3)c(=O)n12	n	x	x	x	x	x	x
CCOC(=O)c1c(NC(=O)c2cccs2)sc(C)c1CC	n	n	n	n	n	n	n
O=C(Cc1ccc(Cl)cc1)Nc1ccccc1Sc1ccccc1	75	n	n	n	n	n	+
C=C[C@@](C)(O)CCC1C(=C)C[C@H](O)C2C(C)(C)CCCC12C (stereo partly specified)	79	x	x	n	x	x	+
COc1ccc(Cn2nc(-c3ccccc3)c(N3CCCCC3)cc2=O)cc1	n	n	n	n	n	n	x
CCOC(=O)C1=CN(CC2CCCO2)C=C(C(=O)OCC)C1c1ccccc1C(F)(F)F (stereo unspecified)	73.6	n	n	n	n	n	n
Cc1ccc(Cn2ccc(=O)c(OCc3c(Cl)cccc3Cl)c2C)cc1	67	n	n	n	n	n	+
COc1ccc(NC(C)=O)cc1S(=O)(=O)N1CCN(C)CC1	n	x	x	n	x	x	x
CCSc1cc(N2CCOCC2)nc(-c2ccc(Cl)cc2)n1	76.0	n	n	n	n	n	+
COC(=O)c1c(NC(=O)c2ccc(Br)s2)sc2c1CCC2	67	n	n	n	55	n	n
CCOc1ccc(NC(=O)CSc2ncnc3sc4c(c23)CCCC4)cc1	n	x	x	n	x	x	x
CCOc1ccccc1CNc1ccc(O)cc1	n	n	n	n	n	n	x
O=C(Nc1ccccc1Sc1ccccc1)c1ccc(F)cc1	72	n	n	n	n	n	+
SMILES	EP2 modulator	FXIa inh 1536	Thrombin inh	PGE2 EP2 inh	FXIIa inh 1536	hK5 inh	EP2 cAMP induct
COC(=O)c1c(NC(=O)C2CC2)sc2c1CCCC2	n	n	n	n	n	n	n
COc1ccc(C)cc1-n1c(=O)c2ccccc2c2ccccc2c1=O	74	n	n	n	n	n	n
C=CCN1C(=O)/C(=C/c2ccc(O)c(OC)c2)S/C1=N/c1nccs1	70	n	n	n	n	n	+
COc1ccccc1NC(=O)CSc1ncnc2sc(C)c(C)c12	n	x	x	n	x	x	x
COc1ccccc1Nc1cc(C)nc2c(C)ccc([N+](=O)[O-])c12	80	n	n	n	n	n	+
O=C(CSc1ncnc2c1oc1ccccc12)Nc1ccccc1C(F)(F)F	79.2	n	n	n	n	46.6	n
CC(C)N(C(=O)C1CCCCC1)c1nnc(-c2cccnc2)s1	n	x	x	n	x	x	x
CSc1ccccc1NC(=O)COc1ccc(Cl)cc1C	67	n	n	n	n	n	+

Screening data deposited in PubChem BioAssay by several laboratories.
